A3A deaminase = human APOBEC3A DNA deaminase inhibition. recombinant A3A, FAM/TAMRA ssDNA deamination fluorescence. inhibition, % at 20 µM. 330,000 compounds, 0.41% hits. AID 493011;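 active means at least 40% inhibition at 20 µM here, with at most 30% in a related deaminase screen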
Target sequence (P31941 whole entry, looked up): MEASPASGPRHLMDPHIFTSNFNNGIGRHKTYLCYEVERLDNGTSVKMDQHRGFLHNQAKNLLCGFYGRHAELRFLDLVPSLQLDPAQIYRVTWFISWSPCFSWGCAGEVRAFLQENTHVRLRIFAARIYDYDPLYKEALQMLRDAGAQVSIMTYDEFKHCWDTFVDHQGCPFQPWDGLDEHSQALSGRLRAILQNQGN
A3G deaminase = inhibitors of human APOBEC3G DNA deaminase. Q9HC16. recombinant A3G, ssDNA deamination FAM/TAMRA fluorescence. inhibition, % at 20 µM. 330,000 compounds, 0.28% hits. AID 493012;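 active means inhibition of at least 40% at 20 µM, with no more than 30% in the related APOBEC3A deaminase screen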
Target sequence (Q9HC16 whole entry, looked up): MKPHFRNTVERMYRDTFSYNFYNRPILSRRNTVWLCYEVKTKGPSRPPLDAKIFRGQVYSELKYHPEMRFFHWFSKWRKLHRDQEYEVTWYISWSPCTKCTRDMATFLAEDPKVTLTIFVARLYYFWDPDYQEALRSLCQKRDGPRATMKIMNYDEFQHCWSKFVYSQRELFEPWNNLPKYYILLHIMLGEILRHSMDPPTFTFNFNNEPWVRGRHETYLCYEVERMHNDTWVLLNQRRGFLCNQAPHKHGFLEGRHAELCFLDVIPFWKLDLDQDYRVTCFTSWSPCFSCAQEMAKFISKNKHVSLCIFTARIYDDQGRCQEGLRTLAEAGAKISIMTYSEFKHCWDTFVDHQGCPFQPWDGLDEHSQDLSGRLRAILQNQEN
HKDC1 inhibitor = HKDC1 (human) hexokinase inhibition; Q2TB90; recombinant HKDC1, G6PDH/diaphorase resazurin coupled fluorescence; inhibition, % at 20 µM; 340,000 compounds, 0.16% hits; AID 493160;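 active means inhibition above about 35% when tested at 20 µM, limit read from the data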
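Test system: Recombinant HKDC1 (HK5) hexokinase enzyme, produced in-house | Input: HKDC1 at 5 µg/mL | Buffer or medium: Tris pH 8.0 buffer with MgCl2, Tween-20, BSA, BME | Schedule: 90 min reaction incubation at room temperature, dark | Technique: Resazurin-to-resorufin fluorescence via G6PDH and diaphorase coupling, 525/613 nm | Controls: DMSO wells with and without enzyme mix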
iPSC survival up = increases survival of single human iPS cells | survival enhancement, % at 20 µM | hiPSC single-cell survival, ATPlite luminescence; 100% = ROCK inhibitor wells, 0% = DMSO | 360,000 compounds, 0.044% hits | AID 602274; in the data active means survival enhancement above about 18%;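 further: cells exposed to compounds for 16 hours before the ATP read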
PfG6PD inh = PfG6PD (Plasmodium falciparum) enzyme inhibition; inhibition, % at 20 µM; PfGluPho enzyme, NADPH resazurin-diaphorase fluorescence; 350,000 compounds, 0.78% hits; AID 504690;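 active means inhibition reaching at least a set limit at 20 µM in the primary screen, cut at about 59% in these data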
APOBEC3A confirm = APOBEC3A (human) deaminase inhibition, confirmed. 1,400 compounds, 63% hits. recombinant A3A, ssDNA deaminase UDG fluorescence assay. inhibition, % at 20 µM. shares compounds with A3A deaminase;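 active means inhibition reaching a set limit, 80% of the first screen's cutoff, at 20 µM in any replicate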
UDG ctr A3A = UDG inhibition in APOBEC3A counter-screen; inhibition, % at 20 µM; shares compounds with A3A deaminase; UDG counterscreen, FAM/TAMRA uracil oligo fluorescence; AID 504714; 1,000 tested, under 10 active; call rule not given here
Hits are given with their value; 0 = inactive; - = not tested or not shown. Compounds with a hit are over-represented: about 1.4% of the library has one in this group of screens.

SMILES	A3A deaminase	A3G deaminase	HKDC1 inhibitor	iPSC survival up	PfG6PD inh	APOBEC3A confirm	UDG ctr A3A
S=P(N1CCCCCC1)(N1CC1)N1CC1	-	-	0	0	0	-	-
C=C1C(C)C2C(Cc3ccccc3)NC(=O)C23OC(=O)/C=C/C(O)CCCC(C)C/C=C/C3C1O (stereo not drawn)	-	-	0	30	0	-	-
C[N+]1(CC(COCc2ccccc2)OC(=O)Cc2ccccc2)CCOCC1 (stereo not drawn)	41	0	0	0	0	69	0
CC(C)[N+](C)(CCC(C(N)=O)(c1ccccc1)c1ccccc1)C(C)C	68	0	0	0	0	83	0
COc1ccc(N=C2SCCCN2C)cc1	48	0	0	0	0	72	0
COc1cc2c(cc1O)C[C@H]1NCCc3cc4c(c-2c31)OCO4	61	0	0	0	0	34	-
C=C1C(O)(c2ccccc2)C2CC[N+]1(C)CC2 (stereo not drawn)	76	0	0	0	0	74	0
CC(CC(C)(C)N1CC1)=NO	-	-	0	0	0	-	-
CN(C)c1ccc(/C=C2/C(=O)NC(=O)N(Cc3ccco3)C2=O)cc1	60	0	0	0	0	39	0
C[N+]1(C)[C@@H]2CC[C@H]1CC(OC(=O)C(c1ccccc1)c1ccccc1)C2 (stereo partly drawn)	46	0	0	0	0	61	-
CCOC(=O)C1(c2ccccc2)Oc2ccccc2C(c2ccc(OC)cc2)=C1C(=O)OC (stereo not drawn)	0	0	0	0	0	-	-
O=C1NC(=O)N(c2ccc3c(c2)OCO3)C(=O)/C1=C\c1ccc(-c2ccccc2C(=O)O)o1	76	0	0	0	0	65	0
COc1ccc(OC(=O)N(C)C[C@@H]2OCc3cnnn3CCCC(=O)N([C@H](C)CO)C[C@H]2C)cc1	-	-	-	0	0	-	-
C[C@@H]1C[C@H]2OC(=O)C3(CO3)[C@H]2[C@H](O)[C@]2(C)C(=O)C3OC3[C@@H]12 (stereo partly drawn)	0	0	-	-	-	-	-
C[N+](C)(C)c1ccccc1	70	0	0	0	0	78	0
COc1ccc(CN2Cc3cc(N4CCOCC4)ccc3-n3nncc3C2)cc1	-	-	-	0	-	-	-
CCC(=O)C(CCN1CCOCC1)(c1ccccc1)c1ccccc1	0	0	0	0	0	-	-
Cc1sc2ncnc(N3CCC(C(=O)Nc4ccc(C#N)c(Cl)c4)CC3)c2c1C	53	0	0	0	0	0	-
CCCC[N+]12CCC(CC1)C(=C(c1ccccc1)c1ccccc1)C2	97	0	0	0	0	71	0
COC(=O)C1=C(c2ccc(F)cc2OCc2ccccc2)C[C@@H]2CC[C@H]1N2C(=O)NCc1cccc(C(F)(F)F)c1	0	0	0	0	0	-	-
CC(C)(C#CCCCCC#CC(C)(C)[N+](C)(C)C)[N+](C)(C)C	51	0	-	-	-	46	-
Cc1cc(/C=C2\C(=O)NC(=O)N(c3cccc(F)c3)C2=O)c(C)n1-c1cc(C(=O)O)cc(C(=O)O)c1	70	0	0	0	0	53	0
C[N+]1(C)[C@@H]2CC(OC(=O)[C@H](CO)c3ccccc3)C[C@H]1[C@@H]1O[C@@H]12 (stereo partly drawn)	0	0	0	0	0	-	-
Nc1nc(N)c2cnnn2n1	-	-	0	0	0	-	-
CCOC(=O)/C(CCCN(CC)CC)=N\O	75	0	0	0	0	78	0
SMILES	A3A deaminase	A3G deaminase	HKDC1 inhibitor	iPSC survival up	PfG6PD inh	APOBEC3A confirm	UDG ctr A3A
C[C@@H]1CC2(CCCC[N+]2(C)C)C[C@H]1C	81	0	0	0	0	68	0
O=Cc1cn(Cc2ccccc2F)c2ccccc12	45	0	0	0	0	0	-
CCN(CC)P(c1n(C)cc[n+]1C)N(CC)CC	62	0	0	0	0	65	0
CCOC(=O)c1[nH]c2ccc(OC)cc2c1C(SCC(=O)O)c1ccc(C(F)(F)F)cc1 (stereo not drawn)	0	0	0	0	0	-	-
O=C1NC(=O)N(c2ccc3c(c2)OCO3)C(=O)/C1=C/c1ccc(N2CCCCC2)o1	0	0	0	0	0	-	-
COc1ccc(CN2Cc3cc(-c4ccc(OC)cc4)ccc3-n3nncc3C2)cc1	-	-	-	0	-	-	-
Cc1cc(/C=C2\C(=O)NC(=O)N(c3ccc(Br)cc3)C2=O)c(C)n1-c1cc(C(=O)O)cc(C(=O)O)c1	0	0	0	0	0	-	-
C[N+]12CCC(CC1)C(C#N)(N1CCOCC1)C2 (stereo not drawn)	46	0	0	0	0	81	0
COC(/C(C)=C/C=C/C(C)=C/c1coc(C)n1)C(C)C1CC(O)C2(C)OC2C=CC(C)C2CC(CC(=O)O2)CC2OC2C(=O)O1 (stereo not drawn)	-	-	0	0	0	-	-
CC[C@@H](O)C[C@H]1CCC[C@@]2(C[C@@H]3OC(=O)/C=C/[C@@](C)(O)[C@@H](O)[C@H](C)[C@@H](O)[C@H](OC4CCC(N(C)C)C(C)O4)[C@@H](O)[C@](C)(O)CCCCC/C=C/[C@@H]4CC(C)(C)O[C@@]4(O)C[C@H](O2)[C@H]3C)O1 (stereo partly drawn)	-	-	0	0	0	-	-
COc1ccc2c3c1OC1C(O)C=CC4C(C2)[N+](C)(C)CCC341 (stereo not drawn)	71	0	0	0	0	51	-
CCC[N+]12CCC(CC1)C(=C(c1ccccc1)c1ccccc1)C2	0	0	0	0	0	-	-
COc1cccc(Oc2coc3cc(OC(=O)N(C)C)ccc3c2=O)c1	99	0	0	0	0	0	0
C[N+]1(CC2COC(c3ccco3)O2)CCCCC1 (stereo not drawn)	60	0	0	0	0	66	0
O=[N+]([O-])c1cc(S(=O)(=O)c2ccc(O)c([N+](=O)[O-])c2)ccc1O	70	0	0	0	0	84	0
O=C1CC2OCC=C3CN4CCC56c7ccccc7N1C5C2C3CC46O (stereo not drawn)	-	-	-	0	-	-	-
CCCCCCC[n+]1ccc(-c2cc[n+](CCCCCCC)cc2)cc1	58	0	0	0	0	75	0
CN(C)C(=O)Oc1ccc2c(=O)c(Oc3ccccc3Br)coc2c1	0	0	0	0	0	-	-
CCOC(=O)C1(CCCc2ccccc2)CCN(C2CCC2)CC1	0	0	0	0	0	-	-
Cc1noc(C)c1CSCC(=O)Nc1ccc(C#N)c(Cl)c1	0	0	0	0	0	-	-
CC(=O)CC(c1ccc2c(c1)OCO2)c1c(O)c2ccccc2oc1=O (stereo not drawn)	-	-	-	0	0	-	-
COC(=O)C1=C(c2ccc(Cl)c(C(F)(F)F)c2)C[C@@H]2CC[C@H]1N2C(=O)NCCOc1ccccc1Cl	0	0	0	0	0	-	-
O=Cc1cn(Cc2c(F)cccc2Cl)c2ccccc12	0	0	0	0	0	-	-

Screens (PubChem BioAssay)
